Experimental findings from ChEMBL document CHEMBL4130501 (Eur J Med Chem, 2017) are described below.

Calls of active or inactive are those of the source. No cut-off for these calls is given here. Where only a bound is given, the exact number is not on record here.

Data set [1] in a line: Antioxidant activity assessed as DPPH radical scavenging activity incubated for 60 mins under dark condition by spectrophotometry. The class given is functional. In a few lines:
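DPPH radical scavenging was measured, and the IC50 was taken as the compound concentration giving 50% scavenging.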

Data set [2] relates to HT-22. Description: Cytotoxicity in mouse HT22 cells assessed as reduction in cell viability at 100 uM incubated for 24 hrs by MTT assay. The class given is cell-based. Particulars: ht-22, 24 h. The method, boiled down: (§1)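 Mouse HT22 cells were exposed to compounds at 30, 50 and 100 µM for 24 h. Viability was read by colorimetric MTT assay and compared with untreated control cells (n = 3).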
Background: Tetrazolium dyes change colour on reduction, which living cells bring about.

The nature of data set [3]: Inhibition of AChE (unknown origin) at 500 nM pre-incubated for 20 mins before acetylthiocholine iodide substrate addition by Ellman reagent based spectrophotometry. Particulars: Homo sapiens. The method, boiled down: (§2)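 Cholinesterase inhibition was tested with the compound at 500 nM and reported as percent inhibition, mean ± SEM.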
(In general: Ellman's reagent forms a yellow product with free thiols.)

A short description of data set [4]: Permeability at 100 ug/ml incubated for 10 hrs by PAMPA method. The class given is ADME. Particulars: read-out: Peff. In a few lines: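 Passive BBB permeation was measured by PAMPA-BBB through an artificial lipid membrane, with Pe given in 10^-6 cm s^-1. Classification: Pe > 4.7 is CNS+, 4.7 to 1.8 is uncertain, and Pe < 1.8 is CNS−.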
Data set [5] in a line: Metal chelating activity against Cupric ions assessed as induction of isosbestic shift of maximum absorption upon addition of CuCl2 at 10 uM incubated for 30 mins UV-Vis spectrophotometry.
Data set [6] deals with T1, Cholinesterase (Homo sapiens, UniProt P06276). Nature of the data set: Inhibition of BuChE (unknown origin) at 500 nM pre-incubated for 20 mins before S-Butyrylthiocholine iodide substrate addition by Ellman reagent based spectrophotometry. The method, boiled down: as §2
T1 sequence (P06276 whole entry): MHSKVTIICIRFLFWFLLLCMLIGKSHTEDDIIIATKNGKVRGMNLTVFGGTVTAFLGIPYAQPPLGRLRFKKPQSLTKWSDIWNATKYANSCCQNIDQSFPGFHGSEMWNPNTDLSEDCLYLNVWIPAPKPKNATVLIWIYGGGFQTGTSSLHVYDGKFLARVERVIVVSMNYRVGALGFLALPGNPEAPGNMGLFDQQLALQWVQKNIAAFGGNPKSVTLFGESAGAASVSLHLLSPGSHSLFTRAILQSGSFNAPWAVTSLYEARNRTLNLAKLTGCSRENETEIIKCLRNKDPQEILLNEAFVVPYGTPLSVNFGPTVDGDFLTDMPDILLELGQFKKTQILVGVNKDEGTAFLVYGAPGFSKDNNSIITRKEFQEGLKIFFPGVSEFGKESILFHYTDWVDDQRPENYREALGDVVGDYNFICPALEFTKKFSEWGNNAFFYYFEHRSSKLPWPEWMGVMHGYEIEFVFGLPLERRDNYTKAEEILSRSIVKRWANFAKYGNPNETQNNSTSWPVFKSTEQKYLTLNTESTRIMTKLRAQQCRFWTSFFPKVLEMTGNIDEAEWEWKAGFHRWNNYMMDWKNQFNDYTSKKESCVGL
The target of data set [7] is Amyloid-beta precursor protein (Homo sapiens) (UniProt P05067). Nature of the data set: Inhibition of self-induced amyloid beta (1 to 42) (unknown origin) aggregation at 10 uM after 24 hrs by thioflavin T-based fluorometric assay relative to control. The method, boiled down:
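Self-mediated Aβ1-42 aggregation was followed by thioflavin-T fluorescence with 10 µM inhibitor present. Percent inhibition was reported as mean ± SEM.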

For data set [8], the system named is HT-22. Nature of the data set: Neuroprotective activity against glutamate-induced cytotoxicity in mouse HT22 cells assessed as increase cell viability at 3 to 30 uM pre-incubated for 30 mins before glutamate stimulation for 24 hrs by MTT assay. The class given is functional, cell-based. The method, boiled down:
(§3)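 HT22 cells were pretreated for 30 min with compounds at 3, 10 or 30 µM, then exposed to […] glutamate for 24 h. Viability was read by MTT (n = 3) and compared against the glutamate-only group and the control.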

Data set [9] concerns the target T1, Cholinesterase. Description: Inhibition of BuChE (unknown origin) pre-incubated for 20 mins before S-Butyrylthiocholine iodide substrate addition by Ellman reagent based spectrophotometry.
For data set [10], the system named is HT-22. Description: Cytotoxicity in mouse HT22 cells assessed as reduction in cell viability at 30 to 100 uM incubated for 24 hrs by MTT assay. The format is cell-based. Particulars: ht-22, 24 h. In a few lines: as §1
Data set [11] relates to HT-22. Nature of the data set: Neuroprotective activity against glutamate-induced cytotoxicity in mouse HT22 cells assessed as increase cell viability at 30 uM pre-incubated for 30 mins before glutamate stimulation for 24 hrs by MTT assay. The format is functional, cell-based. In a few lines:
as §3

Data set [12] concerns HT-22. Nature of the data set: Cytotoxicity in mouse HT22 cells assessed as reduction in cell viability at 30 uM incubated for 24 hrs by MTT assay. Particulars: ht-22, 24 h. The class given is cell-based. In a few lines:
as §1

Data set [13] has as its system HT-22. Description: Neuroprotective activity against glutamate-induced cytotoxicity in mouse HT22 cells assessed as increase cell viability at 10 uM pre-incubated for 30 mins before glutamate stimulation for 24 hrs by MTT assay. The class given is functional, cell-based. The method, boiled down: as §3

What is called IC50 is the point on the concentration scale where inhibition reaches its midpoint. For orientation: inhibition means the drop in the measured response relative to a control, in per cent.

Sequence of Amyloid-beta precursor protein (Homo sapiens) (P05067 whole entry): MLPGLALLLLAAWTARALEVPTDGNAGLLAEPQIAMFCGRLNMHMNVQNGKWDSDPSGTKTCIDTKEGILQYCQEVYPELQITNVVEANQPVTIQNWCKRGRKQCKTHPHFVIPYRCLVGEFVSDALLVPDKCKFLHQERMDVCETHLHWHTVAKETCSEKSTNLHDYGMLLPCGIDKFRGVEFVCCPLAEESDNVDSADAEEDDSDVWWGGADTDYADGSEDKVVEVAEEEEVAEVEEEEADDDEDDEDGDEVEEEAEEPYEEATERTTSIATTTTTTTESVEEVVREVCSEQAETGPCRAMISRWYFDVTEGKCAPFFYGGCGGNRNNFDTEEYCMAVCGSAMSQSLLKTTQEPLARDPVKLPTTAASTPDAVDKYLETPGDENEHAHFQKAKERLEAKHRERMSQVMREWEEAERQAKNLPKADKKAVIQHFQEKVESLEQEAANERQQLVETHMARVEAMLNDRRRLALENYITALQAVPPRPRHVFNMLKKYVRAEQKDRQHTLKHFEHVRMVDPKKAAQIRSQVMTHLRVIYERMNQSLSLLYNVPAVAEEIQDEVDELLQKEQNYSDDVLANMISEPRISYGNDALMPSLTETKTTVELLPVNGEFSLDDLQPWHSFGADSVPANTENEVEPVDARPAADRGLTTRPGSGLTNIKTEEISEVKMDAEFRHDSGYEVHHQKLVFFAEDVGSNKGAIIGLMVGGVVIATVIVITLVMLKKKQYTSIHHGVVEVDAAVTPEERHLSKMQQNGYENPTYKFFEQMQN

With `CCN(C)C(=O)Oc1cccc(CCNC(=O)c2cc(O)c(O)c(O)c2)c1`, the IC50 in data set [1] amounted to 11.7 µM; against Cholinesterase [9], 0.452 µM. The Activity result in the data set on HT-22 [2] is “Toxic”. The inhibition in data set [3] was determined as 3.48%; on Cholinesterase [6] it was 58.8%; in data set [7] it was 27.1%. For the same compound, the Papp at 10 h, 100 ug/ml in [4] stood at 5.14 ×10⁻⁶ cm/s. In [5], the result was Active. Moreover, the result with HT-22 [8] was inactive.

For the compound `CCN(C)C(=O)Oc1cccc(CNC(=O)c2cc(O)c(O)c(O)c2)c1`, the Activity entry with HT-22 [10] was “Non-Toxic”. In [1], the IC50 is 12.9 µM. Also, the inhibition in data set [3] came out at 5.53%; at Cholinesterase [6], 2.39%; in data set [7] it was 51.8%. In data set [4], the Papp at 10 h, 100 ug/ml amounted to 4.86 ×10⁻⁶ cm/s. The result (in [5]; with HT-22 [11]) was Active.

`CCN(C)C(=O)Oc1cccc([C@H](C)N(C)C)c1` [RIVASTIGMINE]: the results for the inhibition (in data set [3]; at Cholinesterase [6]) were 1.92% and 30.1%, respectively. The Papp at 10 h, 100 ug/ml in data set [4] turned out to be 16.3 ×10⁻⁶ cm/s.

As for `CCN(C)C(=O)Oc1cccc(CCNC(=O)c2cc(=O)c3ccccc3o2)c1`, the Activity entry in the data set with HT-22 [10] is given as “Toxic”. Moreover, the IC50 in [1] is greater than 100 µM; at Cholinesterase [9] it was 0.511 µM. Moreover, the values for the inhibition (in data set [3]; at Cholinesterase [6]; in data set [7]) were 22.1%, 49.1% and 67.4%, respectively. Besides, the result with HT-22 [8] was inactive.

For `CCN(C)C(=O)Oc1cccc(CNC(=O)c2cc(=O)c3ccccc3o2)c1`, the results for the IC50 (in [1]; at Cholinesterase [9]) were greater than 100 µM and 0.65 µM, respectively. Also, the inhibition stood at 12.7% in [3], 37.1% on Cholinesterase [6] and 55.2% in data set [7]. Moreover, the Activity result in the data set on HT-22 [12] is on record as “Toxic”. The outcome in the data set on HT-22 [13] was Active.

For `CCN(C)C(=O)Oc1cccc(NC(=O)CCCCC2CCSS2)c1` (stereo unspecified), the Activity entry with HT-22 [10] is on record as “Non-Toxic”. For the same compound, the values for the IC50 (in [1]; against Cholinesterase [9]) were 4.53 µM and 0.356 µM, respectively. The inhibition amounted to 0.51% in data set [3], 77.4% at Cholinesterase [6] and 46.3% in data set [7]. Moreover, the Papp at 10 h, 100 ug/ml in data set [4] is 10.3 ×10⁻⁶ cm/s. Further, the result in data set [5] was Active. The result in the data set with HT-22 [11] was inactive.

Turning to `CCN(C)C(=O)Oc1cccc(CNC(=O)CCCCC2CCSS2)c1` (stereo unspecified), the Activity result in the data set with HT-22 [10] is reported as “Non-Toxic”. In addition, the IC50 stood at 4.3 µM in [1] and 0.378 µM against Cholinesterase [9]. Moreover, the inhibition in data set [3] turned out to be 3.66%; against Cholinesterase [6], 77.3%; in data set [7] it was 51.8%. Moreover, in data set [4], the Papp at 10 h, 100 ug/ml is 27.8 ×10⁻⁶ cm/s. Also, the result in [5] was Active. Further, the result in the data set with HT-22 [11] was inactive.

With `CCN(C)C(=O)Oc1cccc(CCNC(=O)CCCCC2CCSS2)c1` (stereo unspecified), the Activity entry in the data set on HT-22 [10] is given as “Non-Toxic”. The IC50 was determined as 4.88 µM in data set [1] and 0.34 µM at Cholinesterase [9]. Moreover, the results for the inhibition (in data set [3]; on Cholinesterase [6]; in data set [7]) were -1.48%, 76.7% and 49.8%, respectively. In [4], the Papp at 10 h, 100 ug/ml worked out at 12.1 ×10⁻⁶ cm/s. Also, the result with HT-22 [11] was inactive.

On to `CCN(C)C(=O)Oc1cccc(NC(=O)c2cc(O)c(O)c(O)c2)c1`, for which the IC50 in data set [1] came out at 10.6 µM. In addition, the Activity entry in the data set on HT-22 [2] was “Toxic”. Further, the inhibition in data set [3] stood at 23.6%; on Cholinesterase [6], 7.98%; in data set [7], 47.3%. Besides, in data set [4], the Papp at 10 h, 100 ug/ml came to 3.08 ×10⁻⁶ cm/s. Moreover, the result (in [5]; in the data set with HT-22 [13]) was Active.

With `Cc1c(C)c2c(c(C)c1O)CCC(C)(C(=O)O)O2` (stereo unspecified) [TROLOX], in data set [1], the IC50 is 23.5 µM.

For the compound `CCN(C)C(=O)Oc1cccc(NC(=O)c2cc(=O)c3ccccc3o2)c1`, the Activity entry with HT-22 [10] is listed as “Toxic”. Moreover, the IC50 in data set [1] was greater than 100 µM; at Cholinesterase [9] it was 0.507 µM. Moreover, the results for the inhibition (in data set [3]; against Cholinesterase [6]; in [7]) were 9.03%, 53.8% and 63.8%, respectively. Moreover, the outcome in the data set with HT-22 [8] was inactive.
